Measured values published in ChEMBL document CHEMBL5712079, “The H3K27me3-demethylase KDM6A is suppressed in breast cancer stem-like cells, and enables the resolution of bivalency during the mesenchymal-epithelial transition” (Oncotarget, 2017).
Activity calls are given as the source filed them.

Experiments:
Format in all cases: cell-based
[1] = target: Lysine-specific demethylase 6A (Homo sapiens) (UniProt O15550); assay: Inhibition of KDM6A in human MCF-10A cell assessed as FZD8 gene expression at 50 nM by qRT-PCR analysis
Sequence of Lysine-specific demethylase 6A (Homo sapiens) (O15550 whole entry): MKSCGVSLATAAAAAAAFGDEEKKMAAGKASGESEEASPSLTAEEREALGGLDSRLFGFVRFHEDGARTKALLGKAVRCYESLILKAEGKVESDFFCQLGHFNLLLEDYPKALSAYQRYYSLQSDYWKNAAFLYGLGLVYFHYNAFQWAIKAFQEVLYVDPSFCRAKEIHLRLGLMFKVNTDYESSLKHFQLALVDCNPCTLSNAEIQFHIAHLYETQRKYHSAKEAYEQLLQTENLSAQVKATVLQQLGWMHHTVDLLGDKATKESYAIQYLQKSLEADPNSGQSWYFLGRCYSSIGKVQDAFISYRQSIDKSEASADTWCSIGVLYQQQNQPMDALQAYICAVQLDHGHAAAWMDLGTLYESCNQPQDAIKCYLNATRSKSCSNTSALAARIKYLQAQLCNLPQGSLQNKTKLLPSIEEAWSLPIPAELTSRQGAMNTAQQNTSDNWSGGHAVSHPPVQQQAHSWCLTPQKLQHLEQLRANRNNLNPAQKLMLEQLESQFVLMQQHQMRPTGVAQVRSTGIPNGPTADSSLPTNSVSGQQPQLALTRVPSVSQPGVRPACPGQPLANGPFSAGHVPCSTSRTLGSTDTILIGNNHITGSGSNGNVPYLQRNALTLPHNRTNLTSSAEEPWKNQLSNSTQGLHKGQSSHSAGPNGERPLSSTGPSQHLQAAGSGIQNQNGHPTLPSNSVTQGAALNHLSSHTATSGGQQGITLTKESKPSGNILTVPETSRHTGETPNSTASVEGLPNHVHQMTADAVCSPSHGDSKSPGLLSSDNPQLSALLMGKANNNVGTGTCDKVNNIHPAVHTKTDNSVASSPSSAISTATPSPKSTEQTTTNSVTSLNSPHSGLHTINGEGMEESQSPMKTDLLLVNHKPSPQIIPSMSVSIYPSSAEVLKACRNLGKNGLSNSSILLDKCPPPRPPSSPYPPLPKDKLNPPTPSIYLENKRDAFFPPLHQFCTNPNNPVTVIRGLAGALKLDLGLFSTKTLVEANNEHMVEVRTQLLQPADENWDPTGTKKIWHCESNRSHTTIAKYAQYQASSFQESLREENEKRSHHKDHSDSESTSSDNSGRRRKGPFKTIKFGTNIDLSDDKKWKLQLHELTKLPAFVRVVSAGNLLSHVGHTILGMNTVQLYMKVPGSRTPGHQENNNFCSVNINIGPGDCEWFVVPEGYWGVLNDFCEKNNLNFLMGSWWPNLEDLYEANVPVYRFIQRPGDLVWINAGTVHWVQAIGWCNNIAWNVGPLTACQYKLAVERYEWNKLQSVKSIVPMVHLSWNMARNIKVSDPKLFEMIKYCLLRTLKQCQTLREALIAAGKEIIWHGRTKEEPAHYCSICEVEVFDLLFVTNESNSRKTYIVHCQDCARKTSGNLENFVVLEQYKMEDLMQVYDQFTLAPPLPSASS
Method in brief: (§1)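 MCF10A monolayers were exposed to TGFB at 2.5 ng/ml for 6 days to induce EMT, then cultured without TGFB for 10 days (MET) with compound at 50 nM or DMSO vehicle. Vehicle-only and TGFB-only arms served as references. RNA was analysed by qRT-PCR, normalised to GAPDH by 2^-ΔΔCt, and run in triplicate (mean ± SD). Significance was by unpaired t-tests with Holm-Sidak correction.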

[2] = target: Lysine-specific demethylase 6A (Homo sapiens) (UniProt O15550); assay: Inhibition of KDM6A in human MCF-10A cell assessed as CCNA1 gene expression at 50 nM by qRT-PCR analysis; method in brief: as §1
[3] = target: Lysine-specific demethylase 6A (Homo sapiens) (UniProt O15550); assay: Inhibition of KDM6A in human MCF-10A cell assessed as C60ORF14 gene expression at 50 nM by qRT-PCR analysis; method in brief: as §1
[4] = target: Lysine-specific demethylase 6A (Homo sapiens) (UniProt O15550); assay: Inhibition of KDM6A in human MCF-10A cell assessed as H2AFY2 gene expression at 50 nM by qRT-PCR analysis; method in brief: as §1
[5] = target: Lysine-specific demethylase 6A (Homo sapiens) (UniProt O15550); assay: Inhibition of KDM6A in human MCF-10A cell assessed as MAP3K9 gene expression at 50 nM by qRT-PCR analysis; method in brief: as §1
[6] = target: Lysine-specific demethylase 6A (Homo sapiens) (UniProt O15550); assay: Inhibition of KDM6A in human MCF-10A cell assessed as vimentin expression at 50 nM by immunostaining analysis
Method in brief: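 MCF10A cells received TGFB (2.5 ng/ml; vehicle was 4 mM HCl with 0.1% BSA) to induce EMT, then TGFB was withdrawn in the presence of compound (50 nM) or DMSO. Cells were fixed and immunostained for vimentin and imaged by inverted fluorescence microscopy.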

[7] = target: Lysine-specific demethylase 6A (Homo sapiens) (UniProt O15550); assay: Inhibition of KDM6A in human MCF-10A cell assessed as MED30 gene expression at 50 nM by qRT-PCR analysis; method in brief: as §1
[8] = target: Lysine-specific demethylase 6A (Homo sapiens) (UniProt O15550); assay: Inhibition of KDM6A in human MCF-10A cell assessed as COBLL1 gene expression at 50 nM by qRT-PCR analysis; method in brief: as §1
[9] = target: Lysine-specific demethylase 6A (Homo sapiens) (UniProt O15550); assay: Inhibition of KDM6A in human MCF-10A cell assessed as PUS3 gene expression at 50 nM by qRT-PCR analysis; method in brief: as §1
[10] = target: Lysine-specific demethylase 6A (Homo sapiens) (UniProt O15550); assay: Inhibition of KDM6A in human MCF-10A cell assessed as THOC6 gene expression at 50 nM by qRT-PCR analysis; method in brief: as §1
[11] = target: Lysine-specific demethylase 6A (Homo sapiens) (UniProt O15550); assay: Inhibition of KDM6A in human MCF-10A cell assessed as LRRC8D gene expression at 50 nM by qRT-PCR analysis; method in brief: as §1
[12] = target: Lysine-specific demethylase 6A (Homo sapiens) (UniProt O15550); assay: Inhibition of KDM6A in human MCF-10A cell assessed as PKP2 gene expression at 50 nM by qRT-PCR analysis; method in brief: as §1
[13] = target: Lysine-specific demethylase 6A (Homo sapiens) (UniProt O15550); assay: Inhibition of KDM6A in human MCF-10A cell assessed as CBX4 gene expression at 50 nM by qRT-PCR analysis; method in brief: as §1
[14] = target: Lysine-specific demethylase 6A (Homo sapiens) (UniProt O15550); assay: Inhibition of KDM6A in human MCF-10A cell assessed as ILKAP gene expression at 50 nM by qRT-PCR analysis; method in brief: as §1
[15] = target: Lysine-specific demethylase 6A (Homo sapiens) (UniProt O15550); assay: Inhibition of KDM6A in human MCF-10A cell assessed as ZNF232 gene expression at 50 nM by qRT-PCR analysis; method in brief: as §1
[16] = target: Lysine-specific demethylase 6A (Homo sapiens) (UniProt O15550); assay: Inhibition of KDM6A in human MCF-10A cell assessed as FAM117A gene expression at 50 nM by qRT-PCR analysis; method in brief: as §1
[17] = target: Lysine-specific demethylase 6A (Homo sapiens) (UniProt O15550); assay: Inhibition of KDM6A in human MCF-10A cell assessed as FAM60A gene expression at 50 nM by qRT-PCR analysis; method in brief: as §1
[18] = target: Lysine-specific demethylase 6A (Homo sapiens) (UniProt O15550); assay: Inhibition of KDM6A in human MCF-10A cell assessed as CDK4 gene expression at 50 nM by qRT-PCR analysis; method in brief: as §1

Measured: inhibition

CCOC(=O)CCNc1cc(N2CCc3ccccc3CC2)nc(-c2ccccn2)n1
active: [1] | [2] | [3] | [4] | [5] | [6] | [7] | [8] | [9] | [10] | [11] | [12] | [13] | [14] | [15] | [16] | [17] | [18]
